KCNK3 block = human KCNK3 channel inhibition, primary screen; hit rate 0.84% among 340,000; AID 602410; B-score at 10 µM; CHO-KCNK3 thallium flux, FluxOR fluorescence; active compounds read low;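 active = B-score under library mean minus 4 SD, starting fluorescence ratio at most library mean plus 5 SD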;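 also: more negative B-score means stronger inhibition of thallium flux through KCNK3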
Target sequence (O14649 whole entry, looked up): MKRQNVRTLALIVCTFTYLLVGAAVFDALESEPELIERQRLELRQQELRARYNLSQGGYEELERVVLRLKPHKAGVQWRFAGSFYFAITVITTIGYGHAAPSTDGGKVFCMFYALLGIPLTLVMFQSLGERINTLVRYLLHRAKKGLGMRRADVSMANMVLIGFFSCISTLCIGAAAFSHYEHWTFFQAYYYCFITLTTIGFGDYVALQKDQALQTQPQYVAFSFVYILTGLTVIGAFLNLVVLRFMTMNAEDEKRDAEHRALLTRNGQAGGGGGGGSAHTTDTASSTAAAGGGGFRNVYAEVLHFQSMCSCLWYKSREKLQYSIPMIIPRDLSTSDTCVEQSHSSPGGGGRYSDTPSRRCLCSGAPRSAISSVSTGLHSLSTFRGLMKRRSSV
KCNK9 inh = inhibitors of human KCNK9 two-pore domain potassium channel; Q9NPC2; HEK293 KCNK9, FluxOR thallium flux fluorescence; active compounds read low; B-score at 10 µM; hit rate 1.2% among 310,000;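 active = ratio B-score over 3 SD below the library mean, with starting fluorescence within 5 SD of its mean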;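 also: negative B-score means less thallium flux so channel inhibition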
KCNQ1 pot = potentiates or activates the human KCNQ1 potassium channel; P51787; CHO-K1 KCNQ1, thallium flux FluxOR fluorescence; active compounds read high; B-score at 10 µM; hit rate 0.35% among 310,000; AID 2648;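 active = fluorescence ratio B-score, a plate-corrected score, at least three library SD, with initial intensity B-score within 5 SD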
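Assay system: CHO-K1 cells stably expressing KCNQ1; Medium: assay buffer with matched DMSO; Also added: K+/Tl+ depolarizing stimulus; Dosing: single dose; Timing: dye 90 min, compound 20 min, room temperature; Measured by: kinetic FluxOR thallium fluorescence, 10-s 1-Hz baseline, 110-s post-stimulus read; Read-out: peak-minus-minimum fluorescence over initial fluorescence, negative-control normalized, B-scored.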
Kir21 block = inhibitors of mouse Kir2.1 inward-rectifier potassium channel; hit rate 0.85% among 310,000; HEK293-Kir2.1, FluxOR thallium flux fluorescence; active compounds read low; P35561; B-score at 10 µM; AID 1672;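 active = fluorescence ratio B-score at or below minus 3 SD of library scores, with starting-brightness B-score within 2 SD, cut at about -4.2 in these data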;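 also: channel flux triggered by added potassium and thallium sulfate stimulus; B-score of peak minus minimum fluorescence over baseline after thallium stimulus; more negative B-score means stronger Kir2.1 block with less thallium influx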
KCNQ1 inh = inhibitors of human KCNQ1 potassium channel; P51787; CHO-K1 KCNQ1, FluxOR thallium flux fluorescence; active compounds read high; B-score at 10 µM; hit rate 1.3% among 310,000; AID 2642;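 active = compounds whose thallium flux B-score, printed positive for inhibition, exceeds three library SD while starting fluorescence stays within three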;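 also: channel opened by potassium depolarization with thallium stimulus after 20 min compound exposure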
hERG rescue = compounds protecting human hERG from proarrhythmic drug block | activation (rescue from dofetilide block), less the hit threshold, % at 10 µM | Q12809 | AID 1511 | hit rate 0.51% among 310,000 | CHO-hERG, FluxOR thallium flux, dofetilide IC70 present;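 active = activation above the mean of controls blocked by dofetilide plus 5 SD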;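 also: thallium influx through hERG after potassium depolarization seen as dye fluorescence rise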
Numbers without * were called inactive; i = inactive; · = no result shown; ! = not active in a repeat. Hits are enriched below; roughly 3.8% of the tested compounds scored in any of these assays.

SMILES	KCNK3 block	KCNK9 inh	KCNQ1 pot	Kir21 block	KCNQ1 inh	hERG rescue
CC(Cc1ccccc1)(NC(=O)CN)c1ccccc1 (stereo not drawn)	·	i	i	-1.35	i	-6.7
O=C(Cc1cc(=O)[nH][nH]1)N/N=C/c1c(Cl)cccc1Cl	i	i	i	-4.29*!	i	-2.5
COc1cc(NS(=O)(=O)c2ccc(NC(=S)Nc3ccccc3)cc2)nc(OC)n1	i	i	i	-0.09	i	-1.5
COc1ccc(C(=O)Nc2ccc3oc(-c4cccnc4)nc3c2)cc1OC	i	i	i	0.35	i	-6.2
COc1ccccc1C(C)NS(=O)(=O)c1cccs1 (stereo not drawn)	·	i	i	-4.46*	i	-3.6
Cc1ccc(C2NC(c3ccc(C)cc3)C(C)C(=O)C2C)cc1 (stereo not drawn)	i	-7.02*	i	-1.87	i	-9.7
O=C(CN(C1CCCCC1)S(=O)(=O)c1ccc(Cl)cc1)N1CCOCC1	i	i	i	-0.39	i	-18.3
CC1(C)CCC/C(=C\c2ccccc2)C1=O	i	i	i	1.25	i	-11.5
CCc1nc2ccccc2n1CCc1ccccc1	i	i	i	-2.66	i	-5.2
Cc1occc1-c1nnc(SCC(=O)Nc2nc(-c3ccccc3)cs2)o1	i	i	i	-0.26	i	-9.6
CC(=O)c1c(C)nc2ccc([N+](=O)[O-])cc2c1-c1ccccc1	i	i	i	0.26	i	-6.4
CCOC(=O)CSc1nc2c([nH]c3ccccc32)c(=O)n1C	i	i	i	0.54	i	6.7*
COc1ccc(C(=O)N[C@H](C(=O)N2CCN(c3ccccc3F)CC2)C(C)C)cc1	i	i	i	3.26	i	4.9*
N#C/C(=C\c1ccc(C#N)cc1)C(=O)N1CCCC1	i	i	i	-0.66	6*	-13.4
CCCOC(=O)c1ccc(OC(=O)c2ccco2)cc1	i	i	i	-4.38*	i	-8.7
CC(=O)Nc1ccc(NC(=O)C(C)OC(=O)c2ccccc2NS(=O)(=O)c2cccs2)cc1 (stereo not drawn)	i	i	i	-0.81	i	-11.2
CS(=O)(=O)c1ccc(C(=O)OCc2nnc(-c3ccc(Cl)cc3)o2)cc1[N+](=O)[O-]	i	i	12*	-1.14	i	-17.8
CC(C)C1C(c2ccccc2)NC(c2ccccc2)CC1(O)c1ccc(F)cc1 (stereo not drawn)	i	i	i	-1.17	7*	-19.4
NC(=O)c1ccc(-n2nnnc2Oc2ccc(Br)cc2)cc1	i	i	i	-0.6	i	-5.4
Cc1ccccc1Cn1ccc(NC(=O)c2cnn3c(C(F)(F)F)cc(-c4ccco4)nc23)n1	i	-7.57*	i	-0.15	i	-15.4
CCN(CC)c1nc(OCCNC(=O)Nc2ccccc2)nc(N(CC)CC)n1	i	-7.94*	i	-5.31*	10*	-11.0
Cc1ccc(/C=N/NC(=O)CC2N=C(Cc3ccccc3)NNC2=O)cc1 (stereo not drawn)	i	i	i	1.68	i	5.2*
Cc1cc2c(=O)n(CC(=O)N3CCN(c4ccccc4)CC3)cnc2s1	i	·	·	·	·	·
Nc1ccc(C(=O)N/N=C/c2cccc(Oc3ccccc3)c2)cc1	i	i	i	-10.9*	i	-12.9
CCOC(=O)[C@H]1[C@H]2COc3ccccc3[C@@H]2N2C(=O)c3cc(OC)ccc3NC(=O)[C@@]12C	i	·	·	·	·	·
SMILES	KCNK3 block	KCNK9 inh	KCNQ1 pot	Kir21 block	KCNQ1 inh	hERG rescue
CCOC(=O)c1cccc(NC(=O)CSc2nnnn2C)c1	i	i	i	0.31	i	-12.1
O=C(COc1cccc2ccccc12)N/N=C/c1ccccc1OCc1ccc(C(=O)O)cc1	i	i	i	2.06	11*	-13.6
Cc1cc(=O)[nH]c(N/N=C/c2ccc([N+](=O)[O-])cc2)n1	·	i	i	0.5	i	-9.8
COc1ccc(-c2ccc(OC)c([C@H]3[C@@H]4C=CCC[C@@]4(C)C(=O)N3Cc3ccccc3)c2)cc1OC	i	i	i	0.44	i	-15.8
Cn1ccnc1Sc1ccc(C=O)cc1[N+](=O)[O-]	i	i	i	1.17	i	-15.2
CC(C)c1ccc(C2C3CSCC=C3C(C#N)=C(N)C2(C#N)C#N)cc1 (stereo not drawn)	·	i	i	0.33	12*	-20.5
CCOC(=O)c1cnc(-n2nc(C)cc2C)nc1Oc1ccc(C(=O)OC)cc1	i	i	i	0.67	i	-8.6
Cc1cc(C)c(C#N)c(N2CCN(Cc3ccc4c(c3)OCO4)CC2)n1	i	i	i	-2.24	i	-5.3
O=C1/C(=C/Nc2ccc3c(c2)OCO3)CCc2ccccc21	i	i	i	0.12	6*	-12.6
COc1ccccc1N1CCN(CCCNC(=O)Nc2ccccc2)CC1	i	i	i	-0.28	i	-6.5
COC(=O)N/N=C/c1cc(N=Nc2ccccc2Cl)ccc1O	i	-7.95*	i	0.74	i	-9.8
COc1cc(NC(=S)NCCCN2CCOCC2)cc(OC)c1	i	i	i	-0.16	i	-5.3
COc1ccc(CN(C(=O)CSc2nnc(-c3ccccc3C)o2)c2ccc(F)cc2)cc1	i	i	i	0.39	6*	-15.2
CCOC(=O)c1c(C)[nH]c(C(=O)C(C)OC(=O)c2cnc(C)cn2)c1C (stereo not drawn)	i	·	·	·	·	·
O=C(NC(=S)N1CCCCCC1)c1ccc(Cl)cc1Cl	i	i	21*	-0.68	i	7.0*
COc1cccc(CC(=O)Nc2ccccc2C(=O)N2CCOCC2)c1	i	i	i	0	i	0.1
CCOC(=O)c1nn(-c2ccc(Cl)cc2Cl)c(=N)c(C#N)c1C	·	i	i	-1.56	6*	-9.5
Cc1ccc(CNc2cccnc2)cc1	i	i	i	0.07	i	-3.9
O=c1c(/C=C(\O)c2ccccc2)nc2ccccc2n1-c1ccccc1	i	-8.07*	i	1.64	i	-3.3
